The values below come from article PMC5553550 (Nature nanotechnology, 2017).

One data set has as its system pSmad1/5. Briefly: Western blot of Smad phosphorylation in C2C12 cells. The data set is classed as cell-based, mouse. (In general: Immunoblotting shows a protein as a band on a membrane.)
Data set [1] is described as follows: SAXS / cryo-TEM of self-assembly. The data set is classed as physicochemical. The following applies: cryo-TEM at 25 μM or SAXS.
In data set [2] the test system is BMP-2 signaling in C2C12 cells. Briefly: BMP-2 induced ALP activity in C2C12 cells. It counts as cell-based, mouse. As to conditions: BMP-2 75 ng/mL, 3 days; for enhancement of BMP-2 induced ALP activity, in words: PA or monosaccharide 25 μM, n = 8.
For data set [3], the system named is BMP-4 signaling in C2C12 cells. Nature of the data set: BMP-4 induced ALP activity in C2C12 cells. It counts as cell-based, mouse. The following applies: BMP-4 75 ng/mL, monosaccharide 1 25 μM, 3 days; n = 8. Put shortly:
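C2C12 cells were co-treated with BMP-4 (75 ng/mL) and either the glycopeptide amphiphile nanostructure or the free sulfated monosaccharide, each at 25 μM. Osteoblast differentiation was read out as alkaline phosphatase (ALP) activity. Results are reported as mean ± SEM with n = 8.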

Data set [4] deals with noggin. Nature of the data set: SPR binding to immobilized noggin. The following applies: heparin 0.01-100 µM or PA 1 10-60 µM; HEPES buffer pH 7.6, 25 °C. On the technique in general: In SPR one partner is held on a chip, and binding of the other changes the refractive index at the surface.
The test system of a further data set is BMP-2. As to conditions: known effect; ref [4],[5]; cited from earlier work.
Data set [5] relates to noggin. As to conditions: C2C12 cells; ref [5],[41]; cited from earlier work.
A further data set concerns C2C12 cells. Nature of the data set: Mineralization assay. The following applies: BMP-2 100 ng/mL; heparin 0.62 μM (10 μg/mL) or PA 25 μM; 10 days. It counts as cell-based, mouse.

As for `c1ccc2c(-c3cnn4cc(-c5ccc(N6CCNCC6)cc5)cnc34)ccnc2c1` [LDN-193189], in the data set with pSmad1/5 (LDN-193189 0.5 μM, BMP-2 75 ng/mL, regardless of heparin or PA 1), the “BMP-2 mediated Smad phosphorylation with LDN-193189” value is given as “impeded the BMP-2 mediated phosphorylation of Smads”.
Regarding `CC(=O)N[C@H]1[C@H](OCCN=[N+]=[N-])O[C@H](COS(=O)(=O)O)[C@@H](OS(=O)(=O)O)[C@@H]1OS(=O)(=O)O` [monosaccharide 1, 2-Azidoethyl 2-acetamido-3,4,6-tri-O-sulfo-2-deoxy-β-D-glycopyranoside], the “self-assembly / supramolecular structure” value in data set [1] is listed as “absence of any significant supramolecular structure”. Also, the “enhancement of BMP-2 induced ALP activity, in words” value in data set [2] is reported as “found this not to be the case”. Further, in data set [3], the “amplification of BMP-4 signaling (ALP activity)” value is on record as “found this not to be the case”.
As to Heparin, in the data set on noggin [4], the “SPR binding to noggin” value is “did not observe a strong binding to noggin”. The “half-life of BMP-2” value in the data set on BMP-2 is on record as “prolong the half-life of BMP-2”. Moreover, the “pSmad1/5 accumulation with BMP-2” value with pSmad1/5 (BMP-2 75 ng/mL, 3 h, heparin 0.62 μM or PA 1 25 μM, n = 3) is listed as “significantly higher relative to that with BMP-2 alone”. For the same molecule, in the data set on pSmad1/5 (heparin 0.62 μM or PA 1 25 μM, no BMP-2), the “pSmad1/5 accumulation without BMP-2” value is reported as “did not enhance accumulation of pSmad proteins”. In the data set on noggin [5], the “effect on noggin activity” value was “binds and inhibits noggin activity, thereby rescuing BMP signaling and the subsequent ALP expression in C2C12 cells”. In addition, the “matrix mineralization of C2C12 cells” value in the data set with C2C12 cells is “inhibited BMP-2 (100 ng/mL) dependent mineralization”. Besides, the “enhancement of ALP expression vs BMP-2 alone, factor” value in data set [2] (normalized to DNA, dose response for heparin and HS) stood at 5. Moreover, in data set [2], the “enhancement of BMP-2 induced ALP activity, in words” value is “more potent response than HS”.
